# pIC50: −log10 of the molar value.
# Target: T1, fMet-Leu-Phe receptor (Homo sapiens) (UniProt P21462)
# T1 sequence (whole entry): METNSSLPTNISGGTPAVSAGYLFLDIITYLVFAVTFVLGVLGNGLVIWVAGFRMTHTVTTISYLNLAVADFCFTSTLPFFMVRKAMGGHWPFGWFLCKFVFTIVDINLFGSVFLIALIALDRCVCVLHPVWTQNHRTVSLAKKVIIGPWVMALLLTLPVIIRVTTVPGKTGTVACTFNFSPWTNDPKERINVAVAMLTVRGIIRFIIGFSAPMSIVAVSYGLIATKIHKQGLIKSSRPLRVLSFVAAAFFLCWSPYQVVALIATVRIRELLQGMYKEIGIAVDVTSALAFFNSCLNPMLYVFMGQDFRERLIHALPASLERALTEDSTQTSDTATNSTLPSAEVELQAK
# Assay: Inhibitory activity against Human formylpeptide receptor (FPR) of human leukemia HL-60 cells
# Assay type: cell-based
# Details: not given
# In short: (§1)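 HL-60 cells differentiated 48 h with 0.2 mM dibutyryl cAMP, washed, then treated with 5 μM cytochalasin B (5–10 min, 37 °C). Stimulated 10 min with 30 nM f-MLF. N-acetyl-β-D-glucosaminidase release read at 410 nm on p-nitrophenyl substrate after spontaneous-release subtraction. Duplicate wells; IC20/IC50 as mean ± SD of independent experiments.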
row,Structure (SMILES),IC20 [µM]
1,C/C=C/C[C@@H](C)[C@@H](O)[C@H]1C(=O)N[C@@H](CC)C(=O)N(C)CC(=O)N(C)[C@H](CC(C)C)C(=O)N[C@H](C(C)C)C(=O)N(C)[C@H](CC(C)C)C(=O)N[C@@H](C)C(=O)N[C@H](C)C(=O)N(C)[C@@H](CC(C)C)C(=O)N(C)[C@@H](CC(C)C)C(=O)N(C)[C@H]([C@H](C)CC)C(=O)N1C,0.29
2,C/C=C/C[C@@H](C)[C@@H](O)C1NC(=O)[C@H](C(C)C)N(C)C(=O)[C@H](CC(C)C)N(C)C(=O)[C@H](CC(C)C)N(C)C(=O)[C@@H](C)NC(=O)[C@H](C)NC(=O)[C@@H](CC(C)C)N(C)C(=O)[C@@H](C(C)C)NC(=O)[C@@H](CC(C)C)N(C)C(=O)CN(C)C(=O)[C@H](C(C)C)NC1=O (stereo not given in full),2
3,C/C=C/C[C@@H](C)[C@@H](O)C1NC(=O)[C@H](C(C)C)N(C)C(=O)[C@H](CC(C)C)N(C)C(=O)[C@H](CC(C)C)N(C)C(=O)[C@@H](C)NC(=O)[C@H](C)NC(=O)[C@@H](CC(C)C)N(C)C(=O)[C@@H](C(C)C)NC(=O)[C@@H](CC(C)C)N(C)C(=O)CN(C)C(=O)[C@H](CC)NC1=O (stereo not given in full),1.9
4,C/C=C/C[C@@H](C)[C@@H](O)C1NC(=O)[C@H](C(C)C)N(C)C(=O)[C@H](CC(C)C)N(C)C(=O)[C@H](CC(C)C)N(C)C(=O)[C@@H](C)NC(=O)[C@H](C)NC(=O)[C@@H](CC(C)C)N(C)C(=O)[C@@H](C(C)C)NC(=O)[C@@H](CC(C)C)N(C)C(=O)CN(C)C(=O)[C@H]([C@@H](C)O)NC1=O (stereo not given in full),1.5

# Target: T2, fMet-Leu-Phe receptor (Homo sapiens, UniProt P21462)
# T2 sequence (P21462 whole entry): T1 sequence (whole entry)
# Assay: Inhibitory activity against human formylpeptide receptor (FPR) of human leukemia HL-60 cells
# Assay type: cell-based
# Details: not given
# In short: as §1
row,Structure (SMILES),pIC50
1,CCC[C@@H]1NC(=O)[C@H](CC(C)C)N(C)C(=O)[C@H](C(C)C)N(C)C(=O)[C@H](CC(C)C)N(C)C(=O)[C@H](CC(C)C)N(C)C(=O)[C@@H](C)NC(=O)[C@H](C)NC(=O)[C@H](CC(C)C)N(C)C(=O)[C@H](C(C)C)NC(=O)[C@H](CC(C)C)N(C)C(=O)CN(C)C1=O,< 5.00
2,CC/C=C/C[C@@H](C)[C@@H](O)[C@H]1C(=O)N[C@@H](CC)C(=O)N(C)CC(=O)N(C)[C@@H](C(C)C)C(=O)N[C@@H](C(C)C)C(=O)N(C)[C@@H](CC(C)C)C(=O)N[C@@H](C)C(=O)N[C@H](C)C(=O)N(C)[C@@H](CC(C)C)C(=O)N(C)[C@@H](CC(C)C)C(=O)N(C)[C@@H](C(C)C)C(=O)N1C,< 5.30
3,C/C=C/C[C@@H](C)[C@@H](O)[C@H]1C(=O)N[C@@H]([C@@H](C)O)C(=O)N(C)CC(=O)N(C)[C@@H](CC(C)C)C(=O)N[C@@H]([C@@H](C)CC)C(=O)N(C)[C@@H](CC(C)C)C(=O)N[C@@H](C)C(=O)N[C@](O)(C(C)C)C(=O)N(C)[C@@H](CC(C)C)C(=O)N[C@@H](CC(C)C)C(=O)N(C)[C@@H](C(C)C)C(=O)N1C,6.12
4,CC/C=C/C[C@@H](C)[C@@H](O)[C@H]1C(=O)N[C@@H](CCC)C(=O)N(C)CC(=O)N(C)[C@@H](CC(C)C)C(=O)N[C@@H](C(C)C)C(=O)N(C)[C@@H](CC(C)C)C(=O)N[C@@H](C)C(=O)N[C@H](C)C(=O)N(C)[C@@H](CC(C)C)C(=O)N(C)[C@@H](CC(C)C)C(=O)N(C)[C@@H](C(C)C)C(=O)N1C,< 5.00
5,CC/C=C/C[C@@H](C)[C@@H](O)[C@H]1C(=O)N[C@@H](C(C)C)C(=O)N(C)CC(=O)N(C)[C@@H](CC(C)C)C(=O)N[C@@H](C(C)C)C(=O)N(C)[C@@H](CC(C)C)C(=O)N[C@@H](C)C(=O)N[C@H](C)C(=O)N(C)[C@@H](CC(C)C)C(=O)N(C)[C@@H](CC(C)C)C(=O)N(C)[C@@H](C(C)C)C(=O)N1C,< 5.00
6,C/C=C/C[C@@H](C)[C@@H](O)[C@H]1C(=O)N[C@@H](CCC)C(=O)N(C)CC(=O)N(C)[C@@H](CC(C)C)C(=O)N[C@@H](C(C)C)C(=O)N(C)[C@@H](CC(C)C)C(=O)N[C@@H](C)C(=O)N[C@H](C)C(=O)N(C)[C@@H](CC(C)C)C(=O)N[C@@H](CC(C)C)C(=O)N(C)[C@@H](C(C)C)C(=O)N1C,< 5.52
7,CC(C)C[C@@H]1NC(=O)[C@H](CC(C)C)N(C)C(=O)[C@@](O)(C(C)C)NC(=O)[C@H](C)NC(=O)[C@H](CC(C)C)N(C)C(=O)[C@H](CC(C)C)NC(=O)[C@H](CC(C)C)N(C)C(=O)CN(C)C(=O)[C@H]([C@@H](C)O)NC(=O)[C@H]([C@H](O)[C@H](C)C/C=C/CO)N(C)C(=O)[C@H](C(C)C)N(C)C1=O,5.83
8,C/C=C/C[C@@H](C)[C@@H](O)[C@H]1C(=O)N[C@@H]([C@@H](C)O)C(=O)N(C)CC(=O)N(C)[C@@H](CC(C)C)C(=O)N[C@@H](C(C)C)C(=O)N(C)[C@@H](CC(C)C)C(=O)N[C@@H](C)C(=O)N[C@H](C)C(=O)N(C)[C@@H](CC(C)C)C(=O)N[C@@H](CC(C)C)C(=O)N(C)[C@@H](C(C)C)C(=O)N1C,< 5.52
9,C/C=C/C[C@@H](C)C[C@H]1C(=O)N[C@@H](CC)C(=O)N(C)CC(=O)N(C)[C@@H](CC(C)C)C(=O)N[C@@H](C(C)C)C(=O)N(C)[C@@H](CC(C)C)C(=O)N[C@@H](C)C(=O)N[C@H](C)C(=O)N(C)[C@@H](CC(C)C)C(=O)N(C)[C@@H](CC(C)C)C(=O)N(C)[C@@H](C(C)C)C(=O)N1C,< 5.00
10,C/C=C/C[C@@H](C)[C@@H](O)[C@H]1C(=O)N[C@@H](C)C(=O)N(C)CC(=O)N(C)[C@@H](CC(C)C)C(=O)N[C@@H](C(C)C)C(=O)N(C)[C@@H](CC(C)C)C(=O)N[C@@H](C)C(=O)N[C@H](C)C(=O)N(C)[C@@H](CC(C)C)C(=O)N[C@@H](CC(C)C)C(=O)N(C)[C@@H](C(C)C)C(=O)N1C,5.66
11,C/C=C/C[C@@H](C)[C@@H](O)[C@H]1C(=O)N[C@@H](CCC)C(=O)N(C)CC(=O)N(C)[C@@H](CC(C)C)C(=O)N[C@@H](CC(C)C)C(=O)N(C)[C@@H](CC(C)C)C(=O)N[C@@H](C)C(=O)N[C@H](C)C(=O)N(C)[C@@H](CC(C)C)C(=O)N(C)[C@@H](CC(C)C)C(=O)N(C)[C@@H](C(C)C)C(=O)N1C,< 5.00
12,CC(C)C[C@H]1C(=O)N[C@@H](C(C)C)C(=O)N(C)[C@@H](CC(C)C)C(=O)N[C@@H](C)C(=O)N[C@H](C)C(=O)N(C)[C@@H](CC(C)C)C(=O)N(C)[C@@H](CC(C)C)C(=O)N(C)[C@@H](C(C)C)C(=O)N(C)[C@@H](CC(C)C)C(=O)N[C@@H](C(C)C)C(=O)N(C)CC(=O)N1C,< 5.00
13,C/C=C/C[C@@H](C)[C@@H](O)[C@H]1C(=O)N[C@@H]([C@@H](C)O)C(=O)NCC(=O)N(C)[C@@H](CC(C)C)C(=O)N[C@@H](CC(C)C)C(=O)N(C)[C@@H](CC(C)C)C(=O)N[C@@H](C)C(=O)N[C@](O)(C(C)C)C(=O)N(C)[C@@H](CC(C)C)C(=O)N[C@@H](CC(C)C)C(=O)N(C)[C@@H](C(C)C)C(=O)N1C,6.52
14,C/C=C/C[C@@H](C)[C@@H](O)[C@H]1C(=O)N[C@@H]([C@@H](C)O)C(=O)N(C)CC(=O)N(C)[C@@H](CC(C)C)C(=O)N[C@@H](CC(C)C)C(=O)N(C)[C@@H](CC(C)C)C(=O)N[C@@H](C)C(=O)N[C@H](C)C(=O)N(C)[C@@H](CC(C)C)C(=O)N[C@@H](CC(C)C)C(=O)N(C)[C@@H](C(C)C)C(=O)N1C,6.23
15,CC/C=C/C[C@@H](C)[C@@H](O)[C@H]1C(=O)N[C@@H]([C@@H](C)O)C(=O)N(C)CC(=O)N(C)[C@@H](CC(C)C)C(=O)N[C@@H](C(C)C)C(=O)N(C)[C@@H](CC(C)C)C(=O)N[C@@H](C)C(=O)N[C@H](C)C(=O)N(C)[C@@H](CC(C)C)C(=O)N(C)[C@@H](CC(C)C)C(=O)N(C)[C@@H](C(C)C)C(=O)N1C,< 5.00
16,C/C=C/C[C@@H](C)[C@@H](O)[C@H]1C(=O)N[C@@H]([C@@H](C)O)C(=O)N(C)CC(=O)N[C@@H](CC(C)C)C(=O)N[C@@H](CC(C)C)C(=O)N(C)[C@@H](CC(C)C)C(=O)N[C@@H](C)C(=O)N[C@](O)(C(C)C)C(=O)N(C)[C@@H](CC(C)C)C(=O)N[C@@H](CC(C)C)C(=O)N(C)[C@@H](C(C)C)C(=O)N1C,6.25
17,C/C=C/C[C@@H](C)[C@@H](O)[C@H]1C(=O)N[C@@H](CCC)C(=O)N(C)CC(=O)N(C)[C@@H](CC(C)C)C(=O)N[C@@H](CCC)C(=O)N(C)[C@@H](CC(C)C)C(=O)N[C@@H](C)C(=O)N[C@H](C)C(=O)N(C)[C@@H](CC(C)C)C(=O)N(C)[C@@H](CC(C)C)C(=O)N(C)[C@@H](C(C)C)C(=O)N1C,5.47

# Same assay, conditions: hl-60
row,Structure (SMILES),pIC50
1,C/C=C/C[C@@H](C)[C@@H](O)[C@H]1C(=O)N[C@@H](CC)C(=O)N(C)CC(=O)N(C)[C@H](CC(C)C)C(=O)N[C@H](C(C)C)C(=O)N(C)[C@H](CC(C)C)C(=O)N[C@@H](C)C(=O)N[C@H](C)C(=O)N(C)[C@@H](CC(C)C)C(=O)N(C)[C@@H](CC(C)C)C(=O)N(C)[C@H]([C@H](C)CC)C(=O)N1C,5.80
2,C/C=C/C[C@@H](C)[C@@H](O)C1NC(=O)[C@H](C(C)C)N(C)C(=O)[C@H](CC(C)C)N(C)C(=O)[C@H](CC(C)C)N(C)C(=O)[C@@H](C)NC(=O)[C@H](C)NC(=O)[C@@H](CC(C)C)N(C)C(=O)[C@@H](C(C)C)NC(=O)[C@@H](CC(C)C)N(C)C(=O)CN(C)C(=O)[C@H](C(C)C)NC1=O (stereo not given in full),< 5.00
3,C/C=C/C[C@@H](C)[C@@H](O)C1NC(=O)[C@H](C(C)C)N(C)C(=O)[C@H](CC(C)C)N(C)C(=O)[C@H](CC(C)C)N(C)C(=O)[C@@H](C)NC(=O)[C@H](C)NC(=O)[C@@H](CC(C)C)N(C)C(=O)[C@@H](C(C)C)NC(=O)[C@@H](CC(C)C)N(C)C(=O)CN(C)C(=O)[C@H](CC)NC1=O (stereo not given in full),5.19
4,C/C=C/C[C@@H](C)[C@@H](O)C1NC(=O)[C@H](C(C)C)N(C)C(=O)[C@H](CC(C)C)N(C)C(=O)[C@H](CC(C)C)N(C)C(=O)[C@@H](C)NC(=O)[C@H](C)NC(=O)[C@@H](CC(C)C)N(C)C(=O)[C@@H](C(C)C)NC(=O)[C@@H](CC(C)C)N(C)C(=O)CN(C)C(=O)[C@H]([C@@H](C)O)NC1=O (stereo not given in full),5.26

# From ChEMBL document CHEMBL1135620, “Cyclosporins: structure-activity relationships for the inhibition of the human FPR1 formylpeptide receptor” (J Med Chem, 2002)
